According to ChEMBL document CHEMBL4145668, “Dipeptide Prodrugs of the Glutamate Modulator Riluzole” (ACS Med Chem Lett, 2018):
Calls of active or inactive are those of the source. The calls are words filed in the database; no cut-off is given here.

Assays:
[1] = Prodrug conversion in simulated intestinal fluid assessed as riluzole formation by measuring compound half life at 0.01 mg/ml by LC/MS analysis; assay type: ADME; conditions: simulated gi fluid
How it was run: (§1)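 Each prodrug was incubated in pH 7.4 buffer, fresh rat serum, simulated gastric fluid or simulated intestinal fluid. Prodrug disappearance was followed for up to 2-4 h to derive a half-life in hours.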

[2] = Prodrug conversion in pH 7.4 buffer assessed as riluzole formation by measuring compound half life; assay type: physicochemical; how it was run: as §1
[3] = Prodrug conversion in simulated gastric fluid assessed as riluzole formation by measuring compound half life at 0.01 mg/ml by LC/MS analysis; assay type: ADME; conditions: simulated gi fluid; how it was run: as §1
[4] = Prodrug conversion in rat serum assessed as riluzole formation by measuring compound half life; assay type: ADME, cell-free; how it was run: as §1
Homo sapiens [5] = experiment: Antitumor activity against human C8161 cells xenografted in mouse assessed as tumor growth inhibition at 7.5 mg/kg, po administered once daily via gavage for 21 days measured at 7 days interval during compound dosing; assay type: functional, organism-based
How it was run: (§2)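 Nude mice were inoculated in the flank with 10^6 human C8161 melanoma cells. When tumors reached 40 mm3, the mice were randomized into groups of similar tumor volume. Vehicle was DMSO. Dosing was daily by oral gavage for 21 days, and tumor growth was followed.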

[6] = Prodrug conversion in rat liver microsomes assessed as riluzole formation by measuring half life; assay type: ADME, microsome
How it was run: (§3)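 Prodrug stability was tested in human, mouse, rat and dog liver microsomes, and a half-life in minutes was reported.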

[7] = Tmax in Sprague-Dawley rat at 2.8 mg/kg, iv; assay type: ADME, organism-based; conditions: in vivo
[8] = Prodrug conversion in mouse plasma xenografted with human C8161 cells assessed as riluzole formation at 4.9 to 14.8 mg/kg, po administered via gavage measured 2 hrs post dose; assay type: ADME, organism-based; conditions: in vivo
How it was run: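 In C8161 xenograft-bearing nude mice given daily oral gavage doses, plasma was sampled from selected animals 2 hours post dosing to check riluzole exposure.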

Rattus norvegicus [9] = experiment: Cmax in Sprague-Dawley rat assessed as riluzole level at 2.8 mg/kg, iv measured up to 8 hrs; assay type: ADME, organism-based; set-up: dose 2.8 mg/kg, route intravenous; conditions: in vivo
Rattus norvegicus [10] = experiment: AUClast in Sprague-Dawley rat assessed as riluzole level at 2.8 mg/kg, iv measured up to 8 hrs; assay type: ADME, organism-based; set-up: time < 8 hr, dose 2.8 mg/kg, route intravenous; conditions: in vivo
[11] = Prodrug conversion in human liver microsomes assessed as riluzole formation by measuring half life; assay type: ADME, microsome; how it was run: as §3
CYP3A4 [12] = target: T1, CYP3A4 (Homo sapiens, UniProt P08684); experiment: Inhibition of CYP3A4 (unknown origin) at 10 uM using testosterone as substrate relative to control; assay type: ADME; conditions: probe testosterone
Rattus norvegicus [13] = experiment: AUClast in Sprague-Dawley rat assessed as riluzole level at 14.6 mg/kg, po measured up to 8 hrs; assay type: ADME, organism-based; set-up: time < 8 hr, dose 14.6 mg/kg, route oral; conditions: in vivo
How it was run: (§4)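 Male Sprague-Dawley rats received a single oral dose. Plasma prodrug and riluzole levels were monitored up to eight hours after dosing.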

[14] = Apparent permeability across basolateral to apical side in human Caco2 cells; assay type: ADME, cell-based; conditions: Caco-2
How it was run: (§5)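 Bidirectional transport across Caco-2 monolayers was measured as Papp A-B and Papp B-A in nm/s. Efflux ratio was calculated as B-A over A-B.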

[15] = Apparent permeability across apical to basolateral side in human Caco2 cells; assay type: ADME, cell-based; conditions: Caco-2; how it was run: as §5
CYP3A4 [16] = target: T1, CYP3A4; experiment: Inhibition of CYP3A4 (unknown origin) at 10 uM using midazolam as substrate relative to control; assay type: ADME; conditions: probe midazolam
CYP1A2 = target: T2, CYP1A2 (Homo sapiens, UniProt P05177); experiment: Inhibition of CYP1A2 (unknown origin) at 10 uM relative to control; assay type: ADME
T2 sequence (P05177 whole entry): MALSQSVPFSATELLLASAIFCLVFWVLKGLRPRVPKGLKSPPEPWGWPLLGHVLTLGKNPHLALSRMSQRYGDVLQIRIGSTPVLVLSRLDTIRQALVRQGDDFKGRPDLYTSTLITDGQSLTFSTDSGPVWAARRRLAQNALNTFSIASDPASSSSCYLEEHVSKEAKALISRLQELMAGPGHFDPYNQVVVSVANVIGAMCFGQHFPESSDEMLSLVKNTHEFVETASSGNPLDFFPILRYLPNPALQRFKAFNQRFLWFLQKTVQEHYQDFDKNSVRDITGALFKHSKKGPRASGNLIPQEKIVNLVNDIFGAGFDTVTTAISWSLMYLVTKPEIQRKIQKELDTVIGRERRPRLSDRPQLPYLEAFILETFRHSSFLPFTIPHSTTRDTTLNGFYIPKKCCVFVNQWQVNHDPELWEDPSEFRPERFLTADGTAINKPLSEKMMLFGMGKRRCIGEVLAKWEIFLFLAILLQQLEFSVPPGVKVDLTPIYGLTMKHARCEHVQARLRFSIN

Rattus norvegicus [17] = experiment: Tmax in Sprague-Dawley rat assessed as riluzole level at 14.6 mg/kg, po measured up to 8 hrs; assay type: ADME, organism-based; conditions: in vivo; how it was run: as §4
[18] = Cmax in Sprague-Dawley rat at 2.8 mg/kg, iv; assay type: ADME, organism-based; set-up: dose 2.8 mg/kg, route intravenous; conditions: in vivo
Rattus norvegicus [19] = experiment: Tmax in Sprague-Dawley rat assessed as riluzole level at 2.8 mg/kg, iv measured up to 8 hrs; assay type: ADME, organism-based; conditions: in vivo
Homo sapiens [20] = experiment: Antitumor activity against human C8161 cells xenografted in mouse assessed as tumor growth inhibition at 4.9 to 14.8 mg/kg, po administered once daily via gavage for 21 days measured at 7 days interval during compound dosing; assay type: functional, organism-based; how it was run: as §2
CYP2D6 = CYP2D6 (Homo sapiens, UniProt P10635); experiment: Inhibition of CYP2D6 (unknown origin) at 10 uM relative to control; assay type: ADME
[21] = Prodrug conversion in mouse liver microsomes assessed as riluzole formation by measuring half life; assay type: ADME, microsome; how it was run: as §3
Rattus norvegicus [22] = experiment: Oral bioavailability in Sprague-Dawley rat at 14.6 mg/kg; assay type: ADME, organism-based; conditions: in vivo; how it was run: as §4
[23] = Prodrug conversion in dog liver microsomes assessed as riluzole formation by measuring half life; assay type: ADME, Canis lupus familiaris, microsome; how it was run: as §3
Rattus norvegicus [24] = experiment: Cmax in Sprague-Dawley rat assessed as riluzole level at 14.6 mg/kg, po measured up to 8 hrs; assay type: ADME, organism-based; set-up: dose 14.6 mg/kg, route oral; conditions: in vivo; how it was run: as §4
[25] = Efflux ratio of apparent permeability […] in human Caco2 cells; assay type: ADME, cell-based; conditions: Caco-2
Rattus norvegicus [26] = experiment: Half life in Sprague-Dawley rat assessed as riluzole level at 2.8 mg/kg, iv measured up to 8 hrs; assay type: ADME, organism-based; conditions: in vivo

T1 sequence (P08684 whole entry): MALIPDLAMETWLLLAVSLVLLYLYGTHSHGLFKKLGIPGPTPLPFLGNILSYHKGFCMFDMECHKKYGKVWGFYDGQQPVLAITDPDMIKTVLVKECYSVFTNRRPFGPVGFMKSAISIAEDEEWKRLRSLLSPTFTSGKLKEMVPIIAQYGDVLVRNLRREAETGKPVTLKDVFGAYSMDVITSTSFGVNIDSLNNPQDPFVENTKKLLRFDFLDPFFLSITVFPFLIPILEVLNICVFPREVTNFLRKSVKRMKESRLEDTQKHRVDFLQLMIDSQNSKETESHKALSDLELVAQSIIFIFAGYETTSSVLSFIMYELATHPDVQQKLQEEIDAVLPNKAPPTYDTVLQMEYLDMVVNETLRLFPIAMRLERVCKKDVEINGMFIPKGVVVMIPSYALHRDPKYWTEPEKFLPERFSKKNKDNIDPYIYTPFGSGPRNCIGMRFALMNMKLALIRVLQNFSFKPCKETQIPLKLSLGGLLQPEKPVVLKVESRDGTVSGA
Sequence of CYP2D6 (P10635 whole entry): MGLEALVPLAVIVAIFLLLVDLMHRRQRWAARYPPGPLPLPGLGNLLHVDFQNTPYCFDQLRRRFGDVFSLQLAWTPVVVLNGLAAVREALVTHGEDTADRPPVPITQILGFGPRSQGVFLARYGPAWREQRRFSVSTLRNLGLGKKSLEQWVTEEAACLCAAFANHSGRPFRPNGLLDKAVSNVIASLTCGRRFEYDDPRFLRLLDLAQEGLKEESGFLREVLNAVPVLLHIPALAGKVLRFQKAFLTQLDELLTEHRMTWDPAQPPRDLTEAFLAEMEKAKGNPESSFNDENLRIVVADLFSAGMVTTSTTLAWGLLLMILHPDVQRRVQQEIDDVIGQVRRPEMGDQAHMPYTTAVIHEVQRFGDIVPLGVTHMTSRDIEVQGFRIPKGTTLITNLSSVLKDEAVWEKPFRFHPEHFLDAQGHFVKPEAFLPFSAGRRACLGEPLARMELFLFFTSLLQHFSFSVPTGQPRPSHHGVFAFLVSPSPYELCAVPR

With CNCC(=O)N(C)CC(=O)Nc1nc2ccc(OC(F)(F)F)cc2s1 the t1/2 [1] was < 1 h, the t1/2 [2] was < 0.1 h and the t1/2 [3] was > 4 h. For the same molecule, the t1/2 [4] was < 0.1 h.

In the case of NCC(=O)N1CCC[C@@H]1C(=O)Nc1nc2ccc(OC(F)(F)F)cc2s1, the t1/2 [1] is reported as < 1 h, the t1/2 [2] is reported as 0.2 h and the t1/2 [3] is reported as 2.5 h. The t1/2 [4] was 0.25 h.

With CC(C)NCC(=O)N(C)CC(=O)Nc1nc2ccc(OC(F)(F)F)cc2s1 the t1/2 [1] was > 4 h, the t1/2 [2] was > 24 h and the t1/2 [3] was > 4 h. For the same molecule, the t1/2 [4] was > 2 h.

In the case of Nc1nc2ccc(OC(F)(F)F)cc2s1, the TGI (Homo sapiens [5]) is reported as “Active”.

For CN(CC(=O)Nc1nc2ccc(OC(F)(F)F)cc2s1)C(=O)CNC(C)(C)C, the t1/2 [6] was > 1 h, the Tmax [7] was 0 h and the Drug metabolism [8] was “Metabolite_Detected”. The Cmax (Rattus norvegicus [9]) was 187 ng/mL, the AUClast (Rattus norvegicus [10]) was 1137 ng·h/mL and the t1/2 [11] was > 1 h. For the same molecule, the t1/2 [1] was > 4 h, the inhibition at 10 µM (CYP3A4 [12]) was < 10% and the AUClast (Rattus norvegicus [13]) was 20518 ng·h/mL. For the same molecule, the t1/2 [2] was > 24 h, the Papp B→A [14] was 2.41 ×10⁻⁶ cm/s and the t1/2 [3] was > 4 h. The Papp A→B [15] was 1.38 ×10⁻⁶ cm/s, the inhibition at 10 µM (CYP3A4 [16]) was < 10% and the inhibition at 10 µM (CYP1A2) was < 10%. The Tmax (Rattus norvegicus [17]) was 8 h, the t1/2 [4] was > 2 h and the Cmax [18] was 1730 ng/mL. The Tmax (Rattus norvegicus [19]) was 0.78 h, the TGI (Homo sapiens [20]) was “Active” and the inhibition at 10 µM (CYP2D6) was < 10%. The t1/2 [21] was > 1 h, the F (Rattus norvegicus [22]) was 70% and the t1/2 [23] was > 1 h. It also gave a Cmax (Rattus norvegicus [24]) of 1587 ng/mL, an efflux ratio [25] of 1.7 and a t1/2 (Rattus norvegicus [26]) of 7.83 h.

With CC(C)(C)NCC(=O)NC(C)(C)C(=O)Nc1nc2ccc(OC(F)(F)F)cc2s1 the t1/2 [1] was > 4 h, the t1/2 [2] was > 2 h and the t1/2 [3] was > 4 h. The t1/2 [4] was > 2 h.

With CC(C)(C)NCC(=O)N1CCC[C@@H]1C(=O)Nc1nc2ccc(OC(F)(F)F)cc2s1 the t1/2 [2] was > 24 h and the t1/2 [4] was > 2 h.

With CC(C)(NC(=O)CN)C(=O)Nc1nc2ccc(OC(F)(F)F)cc2s1 the t1/2 [1] was < 1 h, the t1/2 [3] was > 4 h and the t1/2 [4] was 2 h.

In the case of CN(CC(=O)Nc1nc2ccc(OC(F)(F)F)cc2s1)C(=O)CN, the t1/2 [2] is reported as < 0.1 h and the t1/2 [4] is reported as < 0.1 h.

In the case of CCNCC(=O)N(C)CC(=O)Nc1nc2ccc(OC(F)(F)F)cc2s1, the t1/2 [1] is reported as < 1 h, the t1/2 [2] is reported as < 0.25 h and the t1/2 [3] is reported as > 4 h. The t1/2 [4] was < 0.25 h.
